# Measurements gathered from unrelated publications.
# Protocols differ between the studies behind these lines.
SMILES,organism,assay,system,setting,endpoint,value
CC1=C(Cc2cn(CCN3CCNCC3)nn2)C(=O)c2ccccc2C1=O,Schistosoma mansoni,parasite growth,,"72 h, larva",IC50,1670 nM
O=C(Nc1cccc(F)c1)c1ccc(COC(Cn2ccnc2)c2ccc(Cl)cc2Cl)cc1 (centres unmarked),Pichia kudriavzevii,"microbial growth, broth dilution",,,MIC80,0.25 µg/mL
C#CCON=C1C=CC(=C(C#N)c2ccccc2)C=C1,Pichia kudriavzevii,"microbial growth, broth dilution",ATCC14243,48 h,MIC,32 µg/mL
CC(C)c1ccc(/C=C2\N=C(SCC(=O)O)N(c3ccccc3)C2=O)cc1,Fusarium solani,"microbial growth, broth dilution",,,MIC,12 µg/mL
O=C(Nc1ccc(F)cc1)c1ccc(COC(Cn2ccnc2)c2ccc(Cl)cc2Cl)cc1 (centres unmarked),Pichia kudriavzevii,"microbial growth, broth dilution",,,MIC80,0.06 µg/mL
CC1=C(Cn2cc([Si](C)(C)C)nn2)C(=O)c2ccccc2C1=O,Schistosoma mansoni,parasite growth,,"72 h, larva",IC50,1570 nM
CC(=O)ON=C1C=CC(=C(C#N)c2ccccc2)C=C1,Pichia kudriavzevii,"microbial killing, broth dilution",ATCC14243,48 h,MFC,16 µg/mL
O=C(Nc1ccc2cccnc2c1)c1ccc(COC(Cn2ccnc2)c2ccc(Cl)cc2Cl)cc1 (centres unmarked),Pichia kudriavzevii,"microbial growth, broth dilution",,,MIC80,8 µg/mL
N#CC(=C1C=CC(=NOC(=O)OCc2ccccc2)C=C1)c1ccccc1,Pichia kudriavzevii,"microbial killing, broth dilution",ATCC14243,48 h,MFC,256 µg/mL
OC(Cn1cncn1)(Cn1cncn1)c1ccc(F)cc1F,Pichia kudriavzevii,"microbial growth, broth dilution",,,MIC80,16 µg/mL
CC(=O)N1CCN(c2ccc(OCC3COC(Cn4ccnc4)(c4ccc(Cl)cc4Cl)O3)cc2)CC1 (centres unmarked),Pichia kudriavzevii,"microbial growth, broth dilution",ATCC14243,48 h,MIC,8 µg/mL
CC1=C(Cn2cc(COC3COC3)nn2)C(=O)c2ccccc2C1=O,Schistosoma mansoni,parasite growth,,"72 h, larva",IC50,1080 nM
Clc1ccc(COC(Cn2ccnc2)c2ccc(Cl)cc2Cl)c(Cl)c1 (centres unmarked),Pichia kudriavzevii,"microbial growth, broth dilution",,,MIC80,0.5 µg/mL
CC1=C(Cn2cc(CO)nn2)C(=O)c2ccccc2C1=O,Schistosoma mansoni,parasite growth,,"72 h, larva",IC50,1050 nM
C[C@@H]1[C@H](O)[C@@H](C)/C=C/C=C/C=C/C=C/C=C/C=C/C=C/[C@H](O[C@@H]2O[C@H](C)[C@@H](O)[C@H](N)[C@@H]2O)C[C@@H]2O[C@](O)(C[C@@H](O)C[C@@H](O)[C@H](O)CC[C@@H](O)C[C@@H](O)CC(=O)O[C@H]1C)C[C@H](O)[C@H]2C(=O)O,Pichia kudriavzevii,"microbial growth, broth dilution",ATCC14243,48 h,MIC,2 µg/mL
Cc1ccc(NC(=O)c2ccc(COC(Cn3ccnc3)c3ccc(Cl)cc3Cl)cc2)cc1 (centres unmarked),Pichia kudriavzevii,"microbial growth, broth dilution",,,MIC80,0.125 µg/mL
C#CCOC(=O)ON=C1C=CC(=C(C#N)c2ccccc2)C=C1,Pichia kudriavzevii,"microbial killing, broth dilution",ATCC14243,48 h,MFC,32 µg/mL
CC1=C(Cn2cc(CN3CCNCC3)nn2)C(=O)c2ccccc2C1=O,Schistosoma mansoni,parasite growth,,"72 h, larva",IC50,930 nM
COc1ccc(NC(=O)c2ccc(COC(Cn3ccnc3)c3ccc(Cl)cc3Cl)cc2)cc1 (centres unmarked),Pichia kudriavzevii,"microbial growth, broth dilution",,,MIC80,0.125 µg/mL
CC1=C(Cc2cn(CCN3CCN(C(=O)OC(C)(C)C)CC3)nn2)C(=O)c2ccccc2C1=O,Schistosoma mansoni,parasite growth,,"72 h, larva",IC50,1890 nM
C=CC(=O)ON=C1C=CC(=C(C#N)c2ccccc2)C=C1,Pichia kudriavzevii,"microbial growth, broth dilution",ATCC14243,48 h,MIC,16 µg/mL
CC1=C(Cc2cn(CCN3CCC(F)(F)CC3)nn2)C(=O)c2ccccc2C1=O,Schistosoma mansoni,parasite growth,,"72 h, larva",IC50,1600 nM
Cc1nnc(-c2ccc3ccn(CC(=O)Nc4ccccc4Cl)c3c2)o1,Plasmodium knowlesi,"parasite growth, SYBR Green",,"30 h, blood stage",EC50,431 nM
